Reference: ChEMBL document CHEMBL1123171, “Synthesis of delta 3-1-methylene-1-carbacephems” (1986)
Values after ≈ are worked out from the molar mass of the structure shown.

Key:
Bacillus subtilis = experiment: In vitro antibacterial activity against B. subtilis( NCTC 8236); format: functional
In short: (§1)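 Agar dilution MIC in diagnostic sensitivity test agar; inoculum 10^5–10^6 cfu/spot applied with a multipoint inoculator. Test compounds were racemic, so reported values are corrected: only one-half of the observed MIC is taken.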

Escherichia coli = experiment: In vitro antibacterial activity against Escherichia coli (ESS); format: functional; in short: as §1
Staphylococcus aureus = experiment: Compound was tested in vitro for the antibacterial activity against Staphylococcus aureus (ATCC 6538P); format: functional; in short: as §1
[1] = tested on: Sarcina lutea (ATCC 9341); experiment: In vitro antibacterial activity against Sarcina lutea (ATCC 9341)

Row | MIC (Bacillus subtilis) [µg/mL] | MIC (Escherichia coli) [µg/mL] | MIC (Staphylococcus aureus) [µg/mL] | MIC [1] [µg/mL] | SMILES
1 | 1.5 (≈ 4.21 µM) | 1.5 (≈ 4.21 µM) | 4 (≈ 11.2 µM) | 2 (≈ 5.61 µM) | C=C1C2[C@H](NC(=O)COc3ccccc3)C(=O)N2C(C(=O)O)=CC1(C)C (some centres not stated)
2 | 1.5 (≈ 4.22 µM) | 5 (≈ 14.1 µM) | 8 (≈ 22.5 µM) | 0.12 (≈ 0.338 µM) | C=C1C2[C@H](NC(=O)C(N)c3ccccc3)C(=O)N2C(C(=O)O)=CC1(C)C (some centres not stated)
3 | 1 (≈ 2.88 µM) | 1 (≈ 2.88 µM) | 0.3 (≈ 0.864 µM) | 0.03 (≈ 0.0864 µM) | CC1=C(C(=O)O)N2C(=O)[C@@H](NC(=O)[C@H](N)c3ccccc3)[C@H]2SC1 [CEPHALEXIN ANHYDROUS]
